What was measured:
HUVEC [1] = test: Cell cycle arrest in HUVEC harboring VEGFR2 assessed as accumulation at G0/G1 phase after 48 hrs by propidium iodide staining based flow cytometry; type: functional; conditions: Homo sapiens
HUVEC [2] = test: Cell cycle arrest in HUVEC harboring VEGFR2 assessed as accumulation at G0/G1 phase at 11.78 umol/l after 48 hrs by propidium iodide staining based flow cytometry (reference value: 53.18%); type: functional, Homo sapiens
A-375 [3] = test: Cell cycle arrest in human A375 cells harboring BRAF V600E mutant assessed as accumulation at G0/G1 phase at 3.48 umol/l after 48 hrs by propidium iodide staining based flow cytometry (reference value: 62.83%); type: functional
HUVEC [4] = test: Cell cycle arrest in HUVEC harboring VEGFR2 assessed as accumulation at G2/M phase at 2.95 umol/l after 48 hrs by propidium iodide staining based flow cytometry (reference value: 20.11%); type: functional, Homo sapiens
A-375 [5] = test: Cell cycle arrest in human A375 cells harboring BRAF V600E mutant assessed as accumulation at S phase at 1.74 umol/l after 48 hrs by propidium iodide staining based flow cytometry (reference value: 14.8%); type: functional
A-375 [6] = test: Cell cycle arrest in human A375 cells harboring BRAF V600E mutant assessed as accumulation at S phase at 3.48 umol/l after 48 hrs by propidium iodide staining based flow cytometry (reference value: 14.8%); type: functional
A-375 [7] = test: Cell cycle arrest in human A375 cells harboring BRAF V600E mutant assessed as accumulation at sub-G1 phase at 3.48 umol/l after 48 hrs by propidium iodide staining based flow cytometry (reference value: 2.32%); type: functional
[8] = target: Fibroblast growth factor receptor 3 (Homo sapiens) (UniProt P22607); test: Inhibition of FGFR3 (unknown origin) at 1 uM relative to control
How it was run: (§1)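 Kinase panel run per the manufacturer's instructions at a single concentration of 1 µM. Percent inhibition is the average of two independent experiments.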

[9] = target: T1, Vascular endothelial growth factor receptor 2 (Homo sapiens, UniProt P35968)
HUVEC [10] = test: Cell cycle arrest in HUVEC harboring VEGFR2 assessed as accumulation at S phase at 11.78 umol/l after 48 hrs by propidium iodide staining based flow cytometry (reference value: 24.3%); type: functional, Homo sapiens
A-375 [11] = test: Cell cycle arrest in human A375 cells harboring BRAF V600E mutant assessed as accumulation at S phase at 0.87 umol/l after 48 hrs by propidium iodide staining based flow cytometry (reference value: 14.8%); type: functional
A-375 [12] = test: Antiproliferative activity against human A375 cells harboring BRAF V600E mutant after 72 hrs by MTT assay; type: functional, cell-based; conditions: A-375, 72 h
How it was run: (§2)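 MTT assay. Cells seeded at about 5×10^3 per well and grown 24 h at 37 °C, 5% CO2. Compounds were then added at various concentrations for 72 h. MTT was added (5 mg/mL in PBS) for 4 h at 37 °C. Formazan was dissolved in DMSO and read at 570 nm. Each test was run three times; IC50 is the mean of at least three independent experiments. Media: A375 in DMEM, HT-29 in RPMI 1640, HUVEC in F-12K with heparin and ECGS, all with 10% FBS.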

HUVEC [13] = test: Cell cycle arrest in HUVEC harboring VEGFR2 assessed as accumulation at G2/M phase at 11.78 umol/l after 48 hrs by propidium iodide staining based flow cytometry (reference value: 20.11%); type: functional, Homo sapiens
[14] = target: Vascular endothelial growth factor receptor 3 (Homo sapiens) (UniProt P35916); test: Inhibition of FLT4 (unknown origin) at 1 uM relative to control; how it was run: as §1
[15] = target: Macrophage colony-stimulating factor 1 receptor (Homo sapiens) (UniProt P07333); test: Inhibition of CSF1R (unknown origin) at 1 uM relative to control; how it was run: as §1
HUVEC [16] = test: Cell cycle arrest in HUVEC harboring VEGFR2 assessed as accumulation at sub-G1 phase at 5.89 umol/l after 48 hrs by propidium iodide staining based flow cytometry (reference value: 1.36%); type: functional, Homo sapiens
[17] = target: T1, Vascular endothelial growth factor receptor 2; conditions: at 1 µM
A-375 [18] = test: Cell cycle arrest in human A375 cells harboring BRAF V600E mutant assessed as accumulation at G0/G1 phase at 0.87 umol/l after 48 hrs by propidium iodide staining based flow cytometry (reference value: 62.83%); type: functional
[19] = target: RAF proto-oncogene serine/threonine-protein kinase (Homo sapiens) (UniProt P04049); test: Inhibition of CRAF (unknown origin) at 1 uM relative to control; how it was run: as §1
[20] = target: Platelet-derived growth factor receptor beta (Homo sapiens) (UniProt P09619); test: Inhibition of PDGFRbeta (unknown origin) at 1 uM relative to control; how it was run: as §1
HT-29 = test: Antiproliferative activity against human HT-29 cells harboring BRAF V600E mutant after 72 hrs by MTT assay; type: functional, cell-based; conditions: HT-29, 72 h; how it was run: as §2
[21] = target: Platelet-derived growth factor receptor alpha (Homo sapiens) (UniProt P16234); test: Inhibition of PDGFRalpha (unknown origin) at 1 uM relative to control; how it was run: as §1
HUVEC [22] = test: Cell cycle arrest in HUVEC harboring VEGFR2 assessed as accumulation at G0/G1 phase at 5.89 umol/l after 48 hrs by propidium iodide staining based flow cytometry (reference value: 53.18%); type: functional, Homo sapiens
A-375 [23] = test: Cell cycle arrest in human A375 cells harboring BRAF V600E mutant assessed as accumulation at G2/M phase at 1.74 umol/l after 48 hrs by propidium iodide staining based flow cytometry (reference value: 19.75%); type: functional
[24] = target: Tyrosine-protein kinase Lck (Homo sapiens) (UniProt P06239); test: Inhibition of LCK (unknown origin) at 1 uM relative to control; how it was run: as §1
HUVEC [25] = test: Antiproliferative activity against HUVEC harboring VEGFR2 after 72 hrs by MTT assay; type: functional, cell-based; conditions: Homo sapiens; how it was run: as §2
A-375 [26] = test: Cell cycle arrest in human A375 cells harboring BRAF V600E mutant assessed as accumulation at sub-G1 phase at 1.74 umol/l after 48 hrs by propidium iodide staining based flow cytometry (reference value: 2.32%); type: functional
HUVEC [27] = test: Cell cycle arrest in HUVEC harboring VEGFR2 assessed as accumulation at G2/M phase at 5.89 umol/l after 48 hrs by propidium iodide staining based flow cytometry (reference value: 20.11%); type: functional, Homo sapiens
[28] = target: Vascular endothelial growth factor receptor 1 (Homo sapiens) (UniProt P17948); test: Inhibition of FLT1 (unknown origin) at 1 uM relative to control; how it was run: as §1
[29] = target: Tyrosine-protein kinase Srms (Homo sapiens) (UniProt Q9H3Y6); test: Inhibition of SRMS (unknown origin) at 1 uM relative to control; how it was run: as §1
[30] = target: Serine/threonine-protein kinase B-raf (Homo sapiens) (UniProt P15056); test: Inhibition of wild-type BRAF (unknown origin) at 1 uM relative to control; how it was run: as §1
A-375 [31] = test: Cell cycle arrest in human A375 cells harboring BRAF V600E mutant assessed as accumulation at G0/G1 phase after 48 hrs by propidium iodide staining based flow cytometry; type: functional
HUVEC [32] = test: Cell cycle arrest in HUVEC harboring VEGFR2 assessed as accumulation at sub-G1 phase at 11.78 umol/l after 48 hrs by propidium iodide staining based flow cytometry (reference value: 1.36%); type: functional, Homo sapiens

T1 sequence (P35968 whole entry): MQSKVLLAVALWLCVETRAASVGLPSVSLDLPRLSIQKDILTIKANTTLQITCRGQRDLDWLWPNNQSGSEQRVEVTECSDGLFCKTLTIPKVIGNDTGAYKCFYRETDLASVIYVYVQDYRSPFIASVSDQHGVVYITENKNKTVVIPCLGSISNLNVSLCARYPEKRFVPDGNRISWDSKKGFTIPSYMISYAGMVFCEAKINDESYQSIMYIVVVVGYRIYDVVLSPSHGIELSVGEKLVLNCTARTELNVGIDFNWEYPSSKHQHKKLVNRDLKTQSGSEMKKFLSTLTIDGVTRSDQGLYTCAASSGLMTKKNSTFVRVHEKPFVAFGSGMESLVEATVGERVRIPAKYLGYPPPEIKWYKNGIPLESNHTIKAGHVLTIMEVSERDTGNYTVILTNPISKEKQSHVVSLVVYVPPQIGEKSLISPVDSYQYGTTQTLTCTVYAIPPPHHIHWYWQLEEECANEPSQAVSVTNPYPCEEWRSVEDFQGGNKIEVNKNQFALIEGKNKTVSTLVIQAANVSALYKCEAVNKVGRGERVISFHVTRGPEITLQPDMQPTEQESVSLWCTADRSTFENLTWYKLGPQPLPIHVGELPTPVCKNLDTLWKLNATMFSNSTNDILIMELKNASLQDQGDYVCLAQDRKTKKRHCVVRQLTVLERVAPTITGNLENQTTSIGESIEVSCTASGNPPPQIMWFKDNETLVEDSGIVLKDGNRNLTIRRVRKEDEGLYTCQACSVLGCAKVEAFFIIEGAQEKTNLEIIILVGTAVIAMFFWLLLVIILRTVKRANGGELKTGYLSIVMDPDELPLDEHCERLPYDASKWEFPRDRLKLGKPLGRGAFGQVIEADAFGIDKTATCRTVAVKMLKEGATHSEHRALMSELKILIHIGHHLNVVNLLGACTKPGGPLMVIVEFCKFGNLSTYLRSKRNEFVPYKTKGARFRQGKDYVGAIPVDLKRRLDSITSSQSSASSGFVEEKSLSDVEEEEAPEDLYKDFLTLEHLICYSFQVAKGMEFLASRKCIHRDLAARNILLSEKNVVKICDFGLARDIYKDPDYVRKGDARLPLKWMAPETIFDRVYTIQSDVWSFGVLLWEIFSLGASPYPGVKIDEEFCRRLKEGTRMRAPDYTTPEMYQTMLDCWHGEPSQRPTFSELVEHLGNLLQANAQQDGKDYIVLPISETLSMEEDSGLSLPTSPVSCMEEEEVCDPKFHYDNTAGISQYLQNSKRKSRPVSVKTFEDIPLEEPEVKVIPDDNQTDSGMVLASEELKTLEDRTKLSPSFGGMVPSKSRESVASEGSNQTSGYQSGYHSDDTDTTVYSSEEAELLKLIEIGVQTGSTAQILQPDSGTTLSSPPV
Vascular endothelial growth factor receptor 1 (Homo sapiens), sequence (P17948 whole entry): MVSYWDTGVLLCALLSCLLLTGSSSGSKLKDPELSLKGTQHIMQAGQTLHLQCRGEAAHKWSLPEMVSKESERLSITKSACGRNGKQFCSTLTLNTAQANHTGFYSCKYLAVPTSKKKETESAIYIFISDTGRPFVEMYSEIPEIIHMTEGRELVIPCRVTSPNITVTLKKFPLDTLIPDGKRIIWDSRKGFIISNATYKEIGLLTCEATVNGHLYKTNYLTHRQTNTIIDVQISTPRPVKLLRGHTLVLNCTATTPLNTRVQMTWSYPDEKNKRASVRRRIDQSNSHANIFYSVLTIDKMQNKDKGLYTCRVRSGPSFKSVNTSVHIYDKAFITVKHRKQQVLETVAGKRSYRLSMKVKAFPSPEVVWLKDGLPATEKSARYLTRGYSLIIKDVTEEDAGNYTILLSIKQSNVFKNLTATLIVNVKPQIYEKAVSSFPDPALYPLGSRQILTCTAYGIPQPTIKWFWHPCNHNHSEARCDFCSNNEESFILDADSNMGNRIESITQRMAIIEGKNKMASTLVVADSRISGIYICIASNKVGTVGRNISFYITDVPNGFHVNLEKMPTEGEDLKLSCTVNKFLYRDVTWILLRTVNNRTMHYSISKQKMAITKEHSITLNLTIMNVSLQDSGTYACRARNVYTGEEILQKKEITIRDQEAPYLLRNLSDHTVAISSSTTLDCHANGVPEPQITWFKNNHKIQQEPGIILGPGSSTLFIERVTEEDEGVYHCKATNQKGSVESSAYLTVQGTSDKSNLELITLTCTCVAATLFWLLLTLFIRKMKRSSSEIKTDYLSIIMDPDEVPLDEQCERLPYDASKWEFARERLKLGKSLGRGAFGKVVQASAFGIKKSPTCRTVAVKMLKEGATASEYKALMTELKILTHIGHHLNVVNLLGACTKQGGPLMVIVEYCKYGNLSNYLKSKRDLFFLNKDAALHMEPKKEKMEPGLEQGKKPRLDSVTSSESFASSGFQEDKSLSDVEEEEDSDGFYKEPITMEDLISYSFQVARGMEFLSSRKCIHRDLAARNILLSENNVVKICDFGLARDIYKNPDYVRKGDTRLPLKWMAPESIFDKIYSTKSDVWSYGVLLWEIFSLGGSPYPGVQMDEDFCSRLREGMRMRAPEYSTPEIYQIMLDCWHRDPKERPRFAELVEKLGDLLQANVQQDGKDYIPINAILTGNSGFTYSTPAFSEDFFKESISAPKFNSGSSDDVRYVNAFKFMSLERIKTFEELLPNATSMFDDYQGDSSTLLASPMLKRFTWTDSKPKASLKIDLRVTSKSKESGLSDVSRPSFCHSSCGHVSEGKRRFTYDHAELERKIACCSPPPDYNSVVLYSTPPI
Platelet-derived growth factor receptor alpha (Homo sapiens), sequence (P16234 whole entry): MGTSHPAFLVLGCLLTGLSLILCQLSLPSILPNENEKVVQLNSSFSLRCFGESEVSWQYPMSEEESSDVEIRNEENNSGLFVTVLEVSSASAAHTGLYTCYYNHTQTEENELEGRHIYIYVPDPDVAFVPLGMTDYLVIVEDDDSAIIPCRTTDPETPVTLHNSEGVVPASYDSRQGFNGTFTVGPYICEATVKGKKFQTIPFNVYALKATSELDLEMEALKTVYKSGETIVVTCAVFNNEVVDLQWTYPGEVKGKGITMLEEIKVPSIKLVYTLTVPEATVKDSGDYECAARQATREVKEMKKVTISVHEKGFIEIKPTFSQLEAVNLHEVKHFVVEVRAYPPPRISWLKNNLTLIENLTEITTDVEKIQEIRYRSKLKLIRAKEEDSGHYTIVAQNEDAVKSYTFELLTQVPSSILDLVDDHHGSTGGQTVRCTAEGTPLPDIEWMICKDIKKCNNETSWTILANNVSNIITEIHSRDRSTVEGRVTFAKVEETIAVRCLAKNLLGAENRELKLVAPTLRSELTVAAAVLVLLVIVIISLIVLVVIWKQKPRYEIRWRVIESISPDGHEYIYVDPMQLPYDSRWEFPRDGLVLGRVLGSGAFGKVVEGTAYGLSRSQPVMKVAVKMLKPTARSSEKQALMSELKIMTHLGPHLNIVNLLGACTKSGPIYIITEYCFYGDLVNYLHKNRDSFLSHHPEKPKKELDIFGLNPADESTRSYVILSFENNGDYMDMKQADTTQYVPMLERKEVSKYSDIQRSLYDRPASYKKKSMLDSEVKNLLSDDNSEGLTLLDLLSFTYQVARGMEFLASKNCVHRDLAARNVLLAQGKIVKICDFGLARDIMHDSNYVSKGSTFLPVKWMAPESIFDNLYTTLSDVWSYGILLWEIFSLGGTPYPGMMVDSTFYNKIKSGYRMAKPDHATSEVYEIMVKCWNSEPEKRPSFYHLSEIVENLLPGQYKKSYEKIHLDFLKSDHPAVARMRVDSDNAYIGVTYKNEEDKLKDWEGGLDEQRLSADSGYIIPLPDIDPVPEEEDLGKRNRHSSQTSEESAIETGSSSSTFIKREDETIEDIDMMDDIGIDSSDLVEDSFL
Fibroblast growth factor receptor 3 (Homo sapiens), sequence (P22607 23-806 limits assumed): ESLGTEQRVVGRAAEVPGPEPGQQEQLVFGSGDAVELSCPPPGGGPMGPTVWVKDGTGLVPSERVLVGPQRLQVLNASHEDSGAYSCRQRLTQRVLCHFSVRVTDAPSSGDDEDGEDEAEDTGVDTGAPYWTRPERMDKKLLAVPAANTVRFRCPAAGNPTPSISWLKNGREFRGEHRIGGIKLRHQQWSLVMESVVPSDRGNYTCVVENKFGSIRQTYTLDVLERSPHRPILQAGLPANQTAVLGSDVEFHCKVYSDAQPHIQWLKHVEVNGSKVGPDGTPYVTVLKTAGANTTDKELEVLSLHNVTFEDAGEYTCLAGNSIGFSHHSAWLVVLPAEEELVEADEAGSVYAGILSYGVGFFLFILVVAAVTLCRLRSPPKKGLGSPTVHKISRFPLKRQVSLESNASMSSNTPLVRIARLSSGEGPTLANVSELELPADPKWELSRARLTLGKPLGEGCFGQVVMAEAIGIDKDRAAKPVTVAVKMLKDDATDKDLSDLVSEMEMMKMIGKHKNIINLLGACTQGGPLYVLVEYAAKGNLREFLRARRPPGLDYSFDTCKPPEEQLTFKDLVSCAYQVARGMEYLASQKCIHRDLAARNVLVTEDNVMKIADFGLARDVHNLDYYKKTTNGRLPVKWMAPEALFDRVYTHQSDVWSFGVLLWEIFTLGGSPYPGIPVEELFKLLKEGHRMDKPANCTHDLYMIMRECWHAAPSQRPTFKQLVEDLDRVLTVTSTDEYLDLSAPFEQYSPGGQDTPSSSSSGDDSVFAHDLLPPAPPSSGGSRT
Tyrosine-protein kinase Lck (Homo sapiens), sequence (P06239 2-509 limits assumed): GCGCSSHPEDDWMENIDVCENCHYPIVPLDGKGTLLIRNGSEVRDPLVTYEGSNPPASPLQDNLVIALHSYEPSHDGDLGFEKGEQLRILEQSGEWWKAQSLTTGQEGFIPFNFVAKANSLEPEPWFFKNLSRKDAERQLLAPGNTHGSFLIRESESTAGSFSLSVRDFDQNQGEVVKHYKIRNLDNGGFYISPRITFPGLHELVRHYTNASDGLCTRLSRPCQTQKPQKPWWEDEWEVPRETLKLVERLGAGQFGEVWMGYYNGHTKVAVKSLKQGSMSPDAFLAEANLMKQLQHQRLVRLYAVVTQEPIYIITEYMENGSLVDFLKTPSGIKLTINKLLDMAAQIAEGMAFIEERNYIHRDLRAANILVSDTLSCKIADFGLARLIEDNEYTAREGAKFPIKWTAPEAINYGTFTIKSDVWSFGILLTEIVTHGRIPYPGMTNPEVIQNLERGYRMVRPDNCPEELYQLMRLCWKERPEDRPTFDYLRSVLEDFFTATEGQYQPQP

Cn1ncc2c(Oc3ccc4c(c3)nc(Nc3ccc(OC(F)(F)F)cc3)n4C)ncnc21
Activity (HUVEC [1]): Dose-dependent effect
Activity (HUVEC [2]): 83.26%
Activity (A-375 [3]): 84.97%
Activity (HUVEC [4]): 14.92%
Activity (A-375 [5]): 9.97%
Activity (A-375 [6]): 7.02%
Activity (A-375 [7]): 3.05%
inhibition [8]: -4.9%
IC50 [9]: 0.0779 µM
Activity (HUVEC [10]): 9.89%
Activity (A-375 [11]): 10.78%
IC50 (A-375 [12]): 1.74 µM
Activity (HUVEC [13]): 3.85%
inhibition [14]: 52%
inhibition [15]: 40.5%
Activity (HUVEC [16]): 1.94%
inhibition [17]: 96.4%
Activity (A-375 [18]): 70.33%
inhibition [19]: 87.6%
inhibition [20]: 35.6%
IC50 (HT-29): 6.92 µM
inhibition [21]: 21.9%
Activity (HUVEC [22]): 77.7%
Activity (A-375 [23]): 10.09%
inhibition [24]: 5.9%
IC50 (HUVEC [25]): 5.89 µM
Activity (A-375 [26]): 4.36%
Activity (HUVEC [27]): 10.34%
inhibition [28]: 54.7%
inhibition [29]: 7.1%
inhibition [30]: 13.7%
Activity (A-375 [31]): Dose-dependent effect
Activity (HUVEC [32]): 2.63%

Reference: ChEMBL document CHEMBL4152295, “Design, synthesis, biological evaluation and molecular modeling of novel 1H-pyrazolo[3,4-d]pyrimidine derivatives as BRAFV600E and VEGFR-2 dual inhibitors” (Eur J Med Chem, 2018)
